Assay outcomes from PubChem BioAssay.
Hits are enriched below; roughly 1.9% of the tested compounds scored in any of these assays.
NPY-Y2 antag: blocks the human neuropeptide Y Y2 receptor; P49146; NPY-Y2 expressing cells, antagonist mode; inhibition, % at 2.7 µM; 140,000 tested, 0.99% active;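 also: 0% = vehicle with agonist challenge and 100% = reference antagonist with challenge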
NPY-Y1 antag: blocks the human neuropeptide Y Y1 receptor; 200,000 tested, 1% active; AID 1040; inhibition, % at 3.6 µM; HEK293-CNG Y1 cells, membrane potential fluorescence; NPY at EC95, then isoproterenol;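 active = inhibition above the campaign mean inhibition of all tested compounds plus 3 SD, cut at about 20% in these data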;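 also: 0% = DMSO wells given NPY plus isoproterenol and 100% = isoproterenol alone without NPY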
Target sequence (P25929 whole entry, looked up): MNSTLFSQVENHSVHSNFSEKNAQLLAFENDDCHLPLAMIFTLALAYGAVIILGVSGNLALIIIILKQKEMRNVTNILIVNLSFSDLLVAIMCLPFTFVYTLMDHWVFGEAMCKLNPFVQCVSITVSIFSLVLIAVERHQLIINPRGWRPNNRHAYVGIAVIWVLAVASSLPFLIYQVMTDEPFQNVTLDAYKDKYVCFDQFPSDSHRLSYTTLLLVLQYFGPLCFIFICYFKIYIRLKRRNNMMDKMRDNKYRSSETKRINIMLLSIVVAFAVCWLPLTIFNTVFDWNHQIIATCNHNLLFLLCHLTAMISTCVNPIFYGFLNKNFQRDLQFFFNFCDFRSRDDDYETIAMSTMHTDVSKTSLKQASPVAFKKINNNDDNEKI
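Assay system: HEK293 Y1/CNG channel cell line; Doses: single compound dose of 3.6 µM, 0.4% DMSO; Timing: dye 3 h, compound 60 min room temperature, stimulation 45 min; Technique: Membrane-potential fluorescent dye readout; Measure: % inhibition of NPY effect.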
NPY1 pot ag: human NPY-Y1 potentiation or agonism, primary screen; NPY-Y1 expressing cells, potentiator/agonist activation; 220,000 tested, 0.37% active; P25929; activation, % at 3.6 µM; in the data active = activation above about 33%, passing the limit was not always enough;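 also: cells stimulated with NPY at EC10 then isoproterenol at EC100; 0% = low agonist plus stimulus and 100% = saturating agonist plus stimulus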
NPY2 pot ag: human NPY-Y2 potentiation or agonism, primary screen. P49146. cells expressing NPY-Y2, potentiator/agonist read-out. activation, % at 3.6 µM. 220,000 tested, 0.45% active; in the data active = activation above about 27%;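 also: cells stimulated with NPY near EC25 plus isoproterenol at EC100; 0% = vehicle plus submaximal agonist and 100% = vehicle plus saturating agonist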
NPY1 antag conf: human NPY-Y1 antagonism, confirmation. 1,200 tested, 21% active. shares compounds with NPY-Y1 antag. inhibition, % at 3.6 µM. HEK293-CNG NPY-Y1, membrane potential fluorescence, cAMP; NPY challenge against isoproterenol-raised cAMP. AID 1254; in the data active = inhibition above about 20%;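 also: 0% = vehicle with agonist plus stimulus and 100% = stimulus alone without agonist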
NPY-Y2 antag ct: human NPY-Y2 antagonism in NPY-Y1 counter-screen. inhibition, % at 3.6 µM. 1,200 tested, 28% active. HEK293 NPY-Y2 CNG membrane potential fluorescence; cells given NPY, then isoproterenol. shares compounds with NPY-Y1 antag;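 also: 0% = DMSO with agonist challenge and 100% = reference antagonist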
Active calls of the source: *; . = no result given. Rule as the data show it, unless noted: active = inhibition above about 17%; inactive = the rest.

SMILES | NPY-Y2 antag | NPY-Y1 antag | NPY1 pot ag | NPY2 pot ag | NPY1 antag conf | NPY-Y2 antag ct
C/C(=N\Nc1nc(C)c(C)s1)c1ccc([N+](=O)[O-])cc1 | . | 37.7* | 25.8 | 20.3 | 41.9* | 53.6*
Cn1ncc(Br)c1NC(=O)CSc1ccc(Cl)cc1 | . | . | 8.0 | -4.2 | . | .
O=C(c1cc2sccc2n1Cc1ccc(F)cc1)N1CCCc2ccccc21 | 14.6 | 24.1* | -29.9 | -10.0 | 12.2 | 18.9*
O=C(Cn1cnc2ccccc21)NCc1ccccc1 | 1.9 | 2.7 | -7.5 | -3.1 | . | .
CN(C)CCCNC(NC(=O)/C=C/c1ccccc1)C(Cl)(Cl)Cl (centres undefined) | . | . | -3.5 | -25.8 | . | .
Clc1cccc(OCCN2CCN(CCOc3cccc(Cl)c3)CC2)c1 | 10.7 | 21.1* | -4.8 | -3.6 | 4.9 | 6.5
CC(C)c1nn2c(N)c(/C=C3\C=Nc4ccccc43)c(=O)nc2s1 | . | . | 8.8 | 10.6 | . | .
CCC(C)N1C(=O)CN(C2CCCCCC2)C(=O)C1c1ccccc1F (centres undefined) | . | 24.3* | -25.6 | -29.7 | 5.8 | 13.3
COc1ccc(OC)c(CNc2nc3ccccc3n2CCN2CCCCC2)c1 | 14.5 | 32.7* | -19.7 | -5.7 | 21.5* | 18.0*
CC1(C)C2CCC1(C)C(OCC[N+](C)(C)CC(=O)OC1CCCCC1)C2 (centres undefined) | 1.6 | 23.7* | -46.8 | 2.2 | 10.3 | 14.0
O=C(NC(=S)Nc1ccc(CN2CCCCC2)cc1)c1cccc(OCc2ccccc2)c1 | . | 41.6* | -52.6 | -56.8 | 42.3* | 52.6*
C[C@]12CCC3c4ccc(OCC(=O)O)cc4CCC3C1CCC2=O (some centres undefined) | . | . | -3.2 | 5.4 | . | .
O=C(NCc1ccco1)C1CCN(S(=O)(=O)c2ccc(-n3cnnn3)cc2)CC1 | 1.9 | 21.1* | -5.8 | 5.2 | 0.0 | 2.8
O=C(O)c1ccc(N(c2ccccc2)c2ccccc2)cc1 | 13.6 | 26.8* | -39.9 | -36.6 | 21.2* | 15.9
O=C(OCc1nnc(-c2ccccc2)o1)c1ccco1 | -2.2 | 2.2 | -3.2 | -12.9 | . | .
COc1ccc(CC2(CO)CCN(C/C=C/c3ccccc3OC)CC2)cc1 | . | 27.1* | -30.5 | -15.5 | 17.2 | 23.1*
CC(C)(C)C(=O)O/N=C(\N)Cc1ccc(-c2csnn2)cc1 | . | . | 11.7 | -13.1 | . | .
CCCCNC(=O)c1sc2nc(C)cc(COC)c2c1-n1cccc1 | 9.2 | 20.5* | -44.2 | -21.5 | 19.7 | 11.6
CC(C)N(c1ccccc1)c1ccc(NC(=O)COC(=O)CCN2C(=O)c3cccc([N+](=O)[O-])c3C2=O)cc1 | -3.4 | -2.7 | -5.1 | -7.0 | . | .
OCC1(CCCc2ccccc2)CCN(Cc2cc(F)ccc2F)CC1 | . | 10.3 | 3.7 | -15.1 | . | .
CCN1C(=O)c2ccc(C(=O)NCc3ccc4c(c3)OCO4)cc2C1=O | 2.8 | 25.6* | -24.9 | -4.9 | 4.7 | 7.8
Cc1ccc(CSc2ncccc2C(=O)O)cc1 | 12.3 | 22.9* | -21.3 | -14.6 | 10.9 | 5.8
N#C/C(=C\c1coc2ccc(O)cc2c1=O)C(=O)Nc1nc2ccccc2s1 | . | . | 38.8 | 22.6 | . | .
COc1ccc(CN(C)CC(=O)NC(=O)NCc2ccccc2)c(OC)c1 | 5.3 | 1.4 | -6.5 | -2.1 | . | .
O=C(Nc1cccc(Cl)c1)Nc1cccc(Cl)c1 | 1.3 | -3.3 | 9.0 | 19.6 | . | .
SMILES | NPY-Y2 antag | NPY-Y1 antag | NPY1 pot ag | NPY2 pot ag | NPY1 antag conf | NPY-Y2 antag ct
CN(C)CCCOc1ccc(C(C)(C)c2ccccc2)cc1 | 12.9 | 22.8* | -48.8 | -33.7 | 14.3 | 22.5*
O=C(COC(=O)Cc1ccc(Cl)cc1)Nc1ccccc1-c1ccccc1 | 5.5 | 4.6 | -24.1 | -13.7 | . | .
Nc1nc(CN2CCCCCC2)nc(Nc2ccccc2)n1 | -2.7 | -0.7 | -12.1 | -2.3 | . | .
COc1ccc(/C=C/C(=O)NC(C)CCc2ccccc2)cc1OC (centres undefined) | . | 7.8 | 16.8 | 7.3 | . | .
O=C(Nc1ccc2c(c1)OCO2)C1CCN(C(=O)c2ccc(Br)cc2)CC1 | . | 33.0* | -7.9 | -20.3 | 11.0 | 9.3
CCCNC(=O)c1csc2c1CCCCC2 | 1.8 | 1.4 | -19.6 | -5.7 | . | .
